Test results from ChEMBL document CHEMBL4330106, “A new class of pentapeptide KISS1 receptor agonists with hypothalamic-pituitary-gonadal axis activation” (Bioorg Med Chem Lett, 2019).
Calls of active or inactive are those of the source. The calls are words filed in the database; no cut-off is given here. Square brackets hold non-standard residues; d marks the D form. Peptide text beside a SMILES is read from it. * marks the point of attachment. Propanoyl(3-indol-3-yl) = O=C(CCc1c[nH]c2ccccc12)*; Propanoyl(3-(4-pyridyl)) = O=C(CCc1ccncc1)*; Arg(Me) = CNC(=N)NCCC[C@H](N)C(=O)O; Hydrocinnamoyl = O=C(CCc1ccccc1)*; d4Pal = N[C@H](Cc1ccncc1)C(=O)O; Hexanoyl = CCCCCC(=O)*; Bz = O=C(c1ccccc1)*; azaGly = NNC(=O)O

Tests used:
[1] = Retention time of the compound by reverse-phase HPLC method; type: physicochemical
Method in brief: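 RP-HPLC on C18 monolith column. Linear gradient of 0.1% TFA water / 0.1% TFA acetonitrile, A/B 95/5 to 35/65 over 10 min, 3.0 mL/min.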

[2] = biological target: KiSS-1 receptor (Homo sapiens, UniProt Q969F8); assay: Agonist activity at human KISS1R expressed in CHO cells assessed as increase in calcium mobilization measured at 2 secs interval for 2 mins by fluo-4 NW dye based FLIPR assay; type: functional, cell-based
KiSS-1 receptor (Homo sapiens, UniProt Q969F8), sequence (Q969F8 whole entry): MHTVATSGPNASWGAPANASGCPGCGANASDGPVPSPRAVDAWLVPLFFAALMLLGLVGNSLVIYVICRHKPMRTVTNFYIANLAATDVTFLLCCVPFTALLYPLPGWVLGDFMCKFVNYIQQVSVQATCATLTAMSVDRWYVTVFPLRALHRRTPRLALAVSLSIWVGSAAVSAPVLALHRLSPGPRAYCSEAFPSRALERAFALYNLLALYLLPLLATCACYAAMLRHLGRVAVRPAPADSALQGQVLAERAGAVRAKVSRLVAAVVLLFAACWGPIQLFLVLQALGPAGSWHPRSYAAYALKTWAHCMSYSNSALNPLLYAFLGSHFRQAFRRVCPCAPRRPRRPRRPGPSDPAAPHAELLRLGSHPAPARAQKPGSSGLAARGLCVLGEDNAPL
Method in brief: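 Ligand-induced Ca2+ rise in CHO cells expressing human KISS1R, read on a fluorometric imaging plate reader (FLIPR); agonist potency reported as EC50 (nM).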

[3] = Stability in Sprague-Dawley rat serum assessed as parent compound remaining at 10 ug/ml measured after 15 mins by LC-MS/MS analysis; type: ADME, cell-free; conditions: read-out: Stability
Method in brief: (§1)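 10 µL of 10 μg/mL aqueous peptide stock added to 990 μL pre-warmed SD rat serum (final 0.1 μg/mL), 37 °C. Aliquots taken at 0, 5, 15, 30, 60, 120 min. Quenched with formic acid/methanol and acetonitrile, centrifuged, internal standard added, quantified by LC/MS/MS. Result is percent remaining; n = 2.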

[4] = Stability in Sprague-Dawley rat serum assessed as parent compound remaining at 10 ug/ml measured after 30 mins by LC-MS/MS analysis; type: ADME, cell-free; conditions: read-out: Stability; method in brief: as §1
[5] = Stability in Sprague-Dawley rat serum assessed as parent compound remaining at 10 ug/ml measured immediately by LC-MS/MS analysis; type: ADME, cell-free; conditions: read-out: Stability; method in brief: as §1
[6] = Solubility of the compound in water; type: physicochemical
[7] = Stability in Sprague-Dawley rat serum assessed as parent compound remaining at 10 ug/ml measured after 120 mins by LC-MS/MS analysis; type: ADME, cell-free; conditions: read-out: Stability; method in brief: as §1
[8] = Stability in Sprague-Dawley rat serum assessed as parent compound remaining at 10 ug/ml measured after 60 mins by LC-MS/MS analysis; type: ADME, cell-free; conditions: read-out: Stability; method in brief: as §1
[9] = Stability in Sprague-Dawley rat serum assessed as parent compound remaining at 10 ug/ml measured after 5 mins by LC-MS/MS analysis; type: ADME, cell-free; conditions: read-out: Stability; method in brief: as §1
[10] = Solubility of the compound in saline; type: physicochemical
[11] = tested on: Rattus norvegicus; assay: Increase in plasma luteinizing hormone AUC (0 to 8 hrs) in Crl:CD(SD) rat at 100 nmol/kg, sc administered as single bolus dose; type: functional, organism-based
Method in brief: (§2)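 Single subcutaneous bolus of 10, 100 or 1000 nmol/kg in 9-week-old male Crl:CD (SD) rats, n = 5, saline vehicle. Plasma LH measured 1, 2, 4 and 8 h post-dose. AUC0–8h (ng·h/mL) calculated per rat. One-tailed Williams' test versus vehicle; mean ± SD.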

[12] = Drug uptake in Crl:CD(SD) rat plasma administered via subcutaneous osmotic pumps every 1 hr after 6 days by LC/MS analysis; type: ADME, cell-free; conditions: sc, 144 h
Method in brief: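 9-week-old male Crl:CD (SD) rats (five per group) implanted subcutaneously with osmotic pumps of 5, 10 or 20 mM aqueous peptide, delivering 5, 10, 20 nmol/h for 6 days. Steady-state plasma measured by LC/MS after protein precipitation with organic solvent; mean ± SD.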

[13] = tested on: Rattus norvegicus; assay: Suppression of plasma testosterone level in Crl:CD(SD) rat at 5 to 20 nmol/hr administered via subcutaneous osmotic pumps measured after 6 days by radioimmunoassay; type: ADME, organism-based; conditions: in vivo, sc, 144 h
Method in brief: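 Five 9-week-old male Crl:CD (SD) rats per group received continuous subcutaneous infusion by osmotic pump for 6 days: leuprolide 2 nmol/h, or test peptide 5, 10, 20 nmol/h from 5–20 mM aqueous solution. Plasma testosterone measured by radioimmunoassay. Distilled-water control; Dunnett's test; mean ± SD.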

[14] = tested on: Rattus norvegicus; assay: Stimulation of plasma luteinizing hormone release in sc dosed Crl:CD(SD) rat administered as single bolus dose measured after 1 to 8 hrs; type: functional, organism-based; method in brief: as §2
[15] = biological target: KiSS-1 receptor (Rattus norvegicus, UniProt Q924U1); assay: Agonist activity at rat KISS1R
KiSS-1 receptor (Rattus norvegicus, UniProt Q924U1), sequence (Q924U1 whole entry): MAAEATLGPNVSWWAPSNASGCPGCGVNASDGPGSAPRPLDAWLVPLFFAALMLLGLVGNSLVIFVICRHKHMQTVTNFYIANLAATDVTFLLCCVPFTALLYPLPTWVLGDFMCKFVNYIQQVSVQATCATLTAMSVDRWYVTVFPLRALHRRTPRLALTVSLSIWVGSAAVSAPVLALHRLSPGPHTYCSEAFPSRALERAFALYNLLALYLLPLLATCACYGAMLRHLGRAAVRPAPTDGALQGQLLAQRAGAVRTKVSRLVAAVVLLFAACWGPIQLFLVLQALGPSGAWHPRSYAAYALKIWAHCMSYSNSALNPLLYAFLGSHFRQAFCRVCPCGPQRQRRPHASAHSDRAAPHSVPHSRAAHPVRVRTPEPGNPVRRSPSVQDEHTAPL

| Structure (SMILES) | Retention_time [1] [min] | EC50 [2] [pM] | other results |
| --- | --- | --- | --- |
| CNC(=N)NCCC[C@H](NC(=O)[C@H](CC(C)C)NC(=O)NNC(=O)[C@H](Cc1ccccc1)NC(=O)[C@H](CO)NC(=O)[C@H](CC(N)=O)NC(=O)CCc1ccncc1)C(=O)N[C@@H](Cc1ccccc1)C(N)=O ({Propanoyl(3-(4-pyridyl))}-NSF[azaGly]L[Arg(Me)]F-NH2) | 4.51 | 1500 | – |
| CNC(=N)NCCC[C@H](NC(=O)[C@H](CC(C)C)NC(=O)NNC(=O)[C@H](Cc1ccccc1)NC(C)=O)C(=O)N[C@@H](Cc1ccccc1)C(N)=O (Ac-F[azaGly]L[Arg(Me)]F-NH2) | 5.02 | 330 | – |
| CNC(=N)NCCC[C@H](NC(=O)[C@H](CC(C)C)NC(=O)NNC(=O)[C@H](Cc1ccccc1)NC(=O)c1c[nH]cn1)C(=O)N[C@@H](Cc1c[nH]c2ccccc12)C(N)=O | 4.47 | 240 | – |
| CCCCCC(=O)N[C@@H](Cc1ccccc1)C(=O)NNC(=O)N[C@@H](CC(C)C)C(=O)N[C@@H](CCCNC(=N)NC)C(=O)N[C@@H](Cc1ccccc1)C(N)=O (Hexanoyl-F[azaGly]L[Arg(Me)]F-NH2) | 6.66 | 1400 | – |
| CNC(=N)NCCC[C@H](NC(=O)[C@H](CC(C)C)NC(=O)NNC(=O)[C@H](Cc1ccccc1)NC(=O)Cc1ccccc1)C(=O)N[C@@H](Cc1c[nH]c2ccccc12)C(N)=O | 6.49 | 270 | – |
| CNC(=N)NCCC[C@H](NC(=O)[C@H](CC(C)C)NC(=O)NNC(=O)[C@H](Cc1ccccc1)NC(=O)[C@H](CO)NC(=O)[C@H](CC(N)=O)NC(=O)[C@H](Cc1c[nH]c2ccccc12)NC(C)=O)C(=O)N[C@@H](Cc1ccccc1)C(N)=O (Ac-WNSF[azaGly]L[Arg(Me)]F-NH2) | 5.76 | 2100 | – |
| CNC(=N)NCCC[C@H](NC(=O)[C@H](CC(C)C)NC(=O)NNC(=O)[C@H](Cc1ccccc1)NC(=O)[C@H](CO)NC(=O)[C@H](CC(N)=O)NC(=O)CCc1ccccc1)C(=O)N[C@@H](Cc1ccccc1)C(N)=O (Hydrocinnamoyl-NSF[azaGly]L[Arg(Me)]F-NH2) | 5.9 | 170 | – |
| CNC(=N)NCCC[C@H](NC(=O)[C@H](CC(C)C)NC(=O)NNC(=O)[C@H](Cc1ccccc1)NC(=O)CCc1c[nH]c2ccccc12)C(=O)N[C@@H](Cc1ccccc1)C(N)=O ({Propanoyl(3-indol-3-yl)}-F[azaGly]L[Arg(Me)]F-NH2) | 6.58 | 620 | – |
| CNC(=N)NCCC[C@H](NC(=O)[C@H](CC(C)C)NC(=O)NNC(=O)[C@H](Cc1ccccc1)NC(=O)c1ccc[nH]1)C(=O)N[C@@H](Cc1c[nH]c2ccccc12)C(N)=O | 5.91 | 230 | – |
| CNC(=N)NCCC[C@H](NC(=O)[C@H](CC(C)C)NC(=O)NNC(=O)[C@H](Cc1ccccc1)NC(=O)c1cccnc1)C(=O)N[C@@H](Cc1c[nH]c2ccccc12)C(N)=O | 4.69 | 160 | – |
| CNC(=N)NCCC[C@H](NC(=O)[C@H](CC(C)C)NC(=O)NNC(=O)[C@H](Cc1ccccc1)NC(=O)[C@H](CO)NC(=O)[C@H](CC(N)=O)NC(=O)[C@@H](N)Cc1c[nH]c2ccccc12)C(=O)N[C@@H](Cc1ccccc1)C(N)=O (H-WNSF[azaGly]L[Arg(Me)]F-NH2) | 5.03 | 7700 | – |
| CNC(=N)NCCC[C@H](NC(=O)[C@H](CC(C)C)NC(=O)NNC(=O)[C@H](Cc1ccccc1)NC(=O)c1ccccc1)C(=O)N[C@@H](Cc1ccccc1)C(N)=O (Bz-F[azaGly]L[Arg(Me)]F-NH2) | 6.21 | 600 | – |
| CNC(=N)NCCC[C@H](NC(=O)[C@H](CC(C)C)NC(=O)NNC(=O)[C@H](Cc1ccccc1)NC(=O)[C@H](CO)NC(=O)CCc1c[nH]c2ccccc12)C(=O)N[C@@H](Cc1ccccc1)C(N)=O ({Propanoyl(3-indol-3-yl)}-SF[azaGly]L[Arg(Me)]F-NH2) | 6.17 | 8200 | – |
| CNC(=N)NCCC[C@H](NC(=O)[C@H](CC(C)C)NC(=O)NNC(=O)[C@H](Cc1ccccc1)NC(=O)[C@H](CO)NC(=O)[C@H](CC(N)=O)NC(=O)[C@@H](Cc1ccncc1)NC(=O)[C@H](N)Cc1ccc(O)cc1)C(=O)N[C@@H](Cc1ccccc1)C(N)=O [KISS1-305] (H-[dY][d4Pal]NSF[azaGly]L[Arg(Me)]F-NH2) | – | 270 | remaining at 0.25 h, 10 ug/ml [3]: 97%; remaining at 0.5 h, 10 ug/ml [4]: 95%; remaining at 0 min, 10 ug/ml [5]: 100%; remaining at 2 h, 10 ug/ml [7]: 70%; remaining at 1 h, 10 ug/ml [8]: 89%; remaining at 5 min, 10 ug/ml [9]: 98%; EC50 [15]: 170 pM |
| CNC(=N)NCCC[C@H](NC(=O)[C@H](CC(C)C)NC(=O)NNC(=O)[C@@H](N)Cc1ccccc1)C(=O)N[C@@H](Cc1ccccc1)C(N)=O (H-F[azaGly]L[Arg(Me)]F-NH2) | 4.29 | 130000 | – |

Now those with a lower EC50 [2], led by results:

| Retention_time [1] [min] | EC50 [2] [pM] | Structure (SMILES) | other results |
| --- | --- | --- | --- |
| 5.95 | 130 | CNC(=N)NCCC[C@H](NC(=O)[C@H](CC(C)C)NC(=O)NNC(=O)[C@H](Cc1ccccc1)NC(=O)[C@H](CO)NC(=O)[C@H](CC(N)=O)NC(=O)CCc1c[nH]c2ccccc12)C(=O)N[C@@H](Cc1ccccc1)C(N)=O ({Propanoyl(3-indol-3-yl)}-NSF[azaGly]L[Arg(Me)]F-NH2) | – |
| 5.52 | 130 | CCC(=O)N[C@@H](Cc1ccccc1)C(=O)NNC(=O)N[C@@H](CC(C)C)C(=O)N[C@@H](CCCNC(=N)NC)C(=O)N[C@@H](Cc1c[nH]c2ccccc12)C(N)=O | – |
| 5.54 | 57 | CNC(=N)NCCC[C@H](NC(=O)[C@H](CC(C)C)NC(=O)NNC(=O)[C@H](Cc1ccccc1)NC(=O)[C@H](CO)NC(=O)[C@H](CC(N)=O)NC(=O)[C@H](Cc1c[nH]c2ccccc12)NC(=O)[C@H](N)Cc1ccc(O)cc1)C(=O)N[C@@H](Cc1ccccc1)C(N)=O (H-[dY]WNSF[azaGly]L[Arg(Me)]F-NH2) | – |
| 6.29 | 24 | CNC(=N)NCCC[C@H](NC(=O)[C@H](CC(C)C)NC(=O)NNC(=O)[C@H](Cc1ccccc1)NC(=O)c1ccccc1)C(=O)N[C@@H](Cc1c[nH]c2ccccc12)C(N)=O | remaining at 0.25 h, 10 ug/ml [3]: 97%; remaining at 0.5 h, 10 ug/ml [4]: 99%; remaining at 0 min, 10 ug/ml [5]: 100%; solubility [6]: < 10000 µg/mL; remaining at 2 h, 10 ug/ml [7]: 91%; remaining at 1 h, 10 ug/ml [8]: 95%; remaining at 5 min, 10 ug/ml [9]: 98%; solubility [10]: < 100 µg/mL |
| 6.02 | 37 | CNC(=N)NCCC[C@H](NC(=O)[C@H](CC(C)C)NC(=O)NNC(=O)[C@H](Cc1ccccc1)NC(=O)c1ccccn1)C(=O)N[C@@H](Cc1c[nH]c2ccccc12)C(N)=O | – |
| 5.7 | 28 | CNC(=N)NCCC[C@H](NC(=O)[C@H](CC(C)C)NC(=O)NNC(=O)[C@H](Cc1ccccc1)NC(=O)C1CC1)C(=O)N[C@@H](Cc1c[nH]c2ccccc12)C(N)=O | – |
| 4.48 | 68 | CNC(=N)NCCC[C@H](NC(=O)[C@H](CC(C)C)NC(=O)NNC(=O)[C@H](Cc1ccccc1)NC(=O)c1ccncc1)C(=O)N[C@@H](Cc1c[nH]c2ccccc12)C(N)=O | Activity [11]: Active; Drug uptake [12]: Dose-dependent effect; Activity [13]: Non-Toxic; solubility [6]: > 20000 µg/mL; Activity [14]: Dose-dependent effect; solubility [10]: > 1000 µg/mL; EC50 [15]: 1200 pM |
| 5.88 | 110 | CNC(=N)NCCC[C@H](NC(=O)[C@H](CC(C)C)NC(=O)NNC(=O)[C@H](Cc1ccccc1)NC(=O)c1ccoc1)C(=O)N[C@@H](Cc1c[nH]c2ccccc12)C(N)=O | – |
| 5.88 | 58 | CNC(=N)NCCC[C@H](NC(=O)[C@H](CC(C)C)NC(=O)NNC(=O)[C@H](Cc1ccccc1)NC(=O)C(C)C)C(=O)N[C@@H](Cc1c[nH]c2ccccc12)C(N)=O | – |
| 6.67 | 22 | CNC(=N)NCCC[C@H](NC(=O)[C@H](CC(C)C)NC(=O)NNC(=O)[C@H](Cc1ccccc1)NC(=O)CCc1c[nH]c2ccccc12)C(=O)N[C@@H](Cc1c[nH]c2ccccc12)C(N)=O | – |
| 6.7 | 120 | CNC(=N)NCCC[C@H](NC(=O)[C@H](CC(C)C)NC(=O)NNC(=O)[C@H](Cc1ccccc1)NC(=O)C1CCCCC1)C(=O)N[C@@H](Cc1c[nH]c2ccccc12)C(N)=O | – |
